From ChEMBL document CHEMBL3779815, “Synthesis of newer 1,2,3-triazole linked chalcone and flavone hybrid compounds and evaluation of their antimicrobial and cytotoxic activities” (Eur J Med Chem, 2016)
In brackets after ≈: the same amount, converted by molar mass.

What was measured:
Aspergillus niger = assay: Antifungal activity against Aspergillus niger clinical isolate after 18 to 24 hrs by micro-dilution method; assay type: functional
Procedure, shortened: (§1)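 Microdilution MIC run as the antibacterial protocol but on Sabouraud dextrose […] pH 7.3±0.2; compounds 100 to 0.78 μg/mL in twofold steps; saline-prepared inocula 1-2 × 10⁷ cfu/mL, 0.01 mL added; 37 °C aerobic, 18-24 h; MIC read as lowest concentration without visible growth or turbidity; fluconazole reference.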

Candida tropicalis = assay: Antifungal activity against Candida tropicalis ATCC 750 after 18 to 24 hrs by micro-dilution method; assay type: functional; procedure, shortened: as §1
Shigella boydii = assay: Antibacterial activity against Shigella boydii clinical isolate after 18 to 24 hrs by micro-dilution method; assay type: functional
Staphylococcus aureus = assay: Antibacterial activity against Staphylococcus aureus […] after 18 to 24 hrs by micro-dilution method; assay type: functional
Candida albicans [1] = assay: Antifungal activity against Candida albicans ATCC 90028 after 18 to 24 hrs by micro-dilution method; assay type: functional; procedure, shortened: as §1
Enterococcus faecalis = assay: Antibacterial activity against Enterococcus faecalis ATCC 29212 after 18 to 24 hrs by micro-dilution assay; assay type: functional
Cryptococcus neoformans = assay: Antifungal activity against Cryptococcus neoformans clinical isolate after 18 to 24 hrs by micro-dilution method; assay type: functional; procedure, shortened: as §1
Aspergillus fumigatus = assay: Antifungal activity against Aspergillus fumigatus clinical isolate after 18 to 24 hrs by micro-dilution method; assay type: functional; procedure, shortened: as §1
Candida albicans [2] = assay: Antifungal activity against Candida albicans clinical isolate after 18 to 24 hrs by micro-dilution method; assay type: functional; procedure, shortened: as §1
Escherichia coli = assay: Antibacterial activity against Escherichia coli ATCC 35218 after 18 to 24 hrs by micro-dilution method; assay type: functional
[3] = Cytotoxicity against human HuH7 cells after 72 hrs by MTT assay; assay type: cell-based, Huh-7
Procedure, shortened: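 Huh-7 cells, 4 × 10³/well in DMEM with 10% FBS and penicillin-streptomycin-glutamine; eight 2-fold dilutions 100-0.78 μg/mL, 72 h; MTT added 2-4 h, then isopropanol/Triton X-100/HCl solubilization 2 h dark, RT; absorbance 570 nm; CC50 as mean of at least two experiments in duplicate.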

Plasmodium falciparum = assay: Antimalarial activity against erythrocytic stage of chloroquine sensitive Plasmodium falciparum 3D7 assessed as inhibition of parasitemia after 48 hrs by Giemsa staining based microscopic analysis; assay type: functional, organism-based; details: 3D7, 48 h
Procedure, shortened: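 Asynchronous culture on human O⁺ erythrocytes, 1-1.5% parasitemia, 4% hematocrit, RPMI-1640 with HEPES, NaHCO₃, glutamine, gentamycin, Albumax II; drug 0.10-100 μg/mL, 48 h, 37 °C, medium changed at 24 h; triplicate wells; Giemsa thin smears, about 4,000 erythrocytes counted at 1,000X; % parasitemia inhibition versus control gives IC50.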

Arthrodermataceae = assay: Antifungal activity against Dermatophyte clinical isolate after 18 to 24 hrs by micro-dilution method; assay type: functional; procedure, shortened: as §1
Klebsiella pneumoniae = assay: Antibacterial activity against Klebsiella pneumoniae ATCC 27736 after 18 to 24 hrs by micro-dilution method; assay type: functional
Candida parapsilosis = assay: Antifungal activity against Candida parapsilosis ATCC 22019 after 18 to 24 hrs by micro-dilution method; assay type: functional; details: Lodderomyces parapsilosis; procedure, shortened: as §1
Pseudomonas aeruginosa = assay: Antibacterial activity against Pseudomonas aeruginosa […] after 18 to 24 hrs by micro-dilution method; assay type: functional

Row | Structure (SMILES) | MIC (Aspergillus niger) | MIC (Candida tropicalis) | MIC (Shigella boydii) | MIC (Staphylococcus aureus) | MIC (Candida albicans [1]) | MIC (Enterococcus faecalis) | MIC (Cryptococcus neoformans) | MIC (Aspergillus fumigatus) | MIC (Candida albicans [2]) | MIC (Escherichia coli) | CC50 at 72 h [3] | IC50 (Plasmodium falciparum) | MIC (Arthrodermataceae) | MIC (Klebsiella pneumoniae) | MIC (Candida parapsilosis) | MIC (Pseudomonas aeruginosa)
1 | COc1cc(O)c(C(=O)/C=C/c2ccc(OC)c(OCc3cn(-c4ccc(F)cc4F)nn3)c2)c(OC)c1 | 50 µg/mL (≈ 95.5 µM) | > 100 µg/mL | 12.5 µg/mL (≈ 23.9 µM) | 100 µg/mL (≈ 191 µM) | > 100 µg/mL | 25 µg/mL (≈ 47.8 µM) | > 100 µg/mL | 50 µg/mL (≈ 95.5 µM) | > 100 µg/mL | 50 µg/mL (≈ 95.5 µM) | > 100 µg/mL | 9.54 µg/mL (≈ 18.2 µM) | > 100 µg/mL | > 100 µg/mL | > 100 µg/mL | > 100 µg/mL
2 | COc1cc(OC)c2c(=O)cc(-c3ccc(OCc4cn(-c5ccccc5Cl)nn4)c(OC)c3)oc2c1 | > 100 µg/mL | > 100 µg/mL | > 100 µg/mL | 50 µg/mL (≈ 96.2 µM) | > 100 µg/mL | 50 µg/mL (≈ 96.2 µM) | > 100 µg/mL | > 100 µg/mL | > 100 µg/mL | 100 µg/mL (≈ 192 µM) | > 100 µg/mL | 12.1 µg/mL (≈ 23.2 µM) | > 100 µg/mL | 100 µg/mL (≈ 192 µM) | > 100 µg/mL | 50 µg/mL (≈ 96.2 µM)
3 | C[C@@H]1CC[C@H]2[C@@H](C)C(=O)O[C@@H]3O[C@@]4(C)CC[C@@H]1[C@]32OO4 [ARTEMISININ] |  |  |  |  |  |  |  |  |  |  | > 100 µg/mL | 0.00112 µg/mL (≈ 0.00396 µM) |  |  |  | 
4 | COc1cc(O)c(C(=O)/C=C/c2ccc(OCc3cn(-c4ccc(Cl)cc4)nn3)c(OC)c2)c(OC)c1 | 25 µg/mL (≈ 47.9 µM) | 6.25 µg/mL (≈ 12 µM) | > 100 µg/mL | > 100 µg/mL | 12.5 µg/mL (≈ 23.9 µM) | > 100 µg/mL | 12.5 µg/mL (≈ 23.9 µM) | 25 µg/mL (≈ 47.9 µM) | 6.25 µg/mL (≈ 12 µM) | > 100 µg/mL | > 100 µg/mL | 5.08 µg/mL (≈ 9.73 µM) | 12.5 µg/mL (≈ 23.9 µM) | > 100 µg/mL | 12.5 µg/mL (≈ 23.9 µM) | > 100 µg/mL
5 | COc1cc(OC)c2c(=O)cc(-c3ccc(OCc4cn(-c5ccc(F)c(Cl)c5)nn4)c(OCc4cn(-c5ccc(F)c(Cl)c5)nn4)c3)oc2c1 | 100 µg/mL (≈ 136 µM) | 100 µg/mL (≈ 136 µM) | > 100 µg/mL | > 100 µg/mL | > 100 µg/mL | > 100 µg/mL | > 100 µg/mL | > 100 µg/mL | > 100 µg/mL | 100 µg/mL (≈ 136 µM) | > 100 µg/mL | 10.4 µg/mL (≈ 14.2 µM) | > 100 µg/mL | > 100 µg/mL | > 100 µg/mL | 100 µg/mL (≈ 136 µM)
6 | COc1cc(O)c(C(=O)/C=C/c2ccc(OCc3cn(-c4ccc(F)cc4Cl)nn3)c(OC)c2)c(OC)c1 | 100 µg/mL (≈ 185 µM) | 100 µg/mL (≈ 185 µM) | 12.5 µg/mL (≈ 23.2 µM) | 6.25 µg/mL (≈ 11.6 µM) | 50 µg/mL (≈ 92.6 µM) | 6.25 µg/mL (≈ 11.6 µM) | > 100 µg/mL | > 100 µg/mL | > 100 µg/mL | 12.5 µg/mL (≈ 23.2 µM) | > 100 µg/mL | 6.27 µg/mL (≈ 11.6 µM) | 25 µg/mL (≈ 46.3 µM) | 25 µg/mL (≈ 46.3 µM) | > 100 µg/mL | 12.5 µg/mL (≈ 23.2 µM)
7 | COc1cc(OC)c2c(=O)cc(-c3ccc(OCc4cn(-c5ccccc5Cl)nn4)c(OCc4cn(-c5ccccc5Cl)nn4)c3)oc2c1 | 12.5 µg/mL (≈ 17.9 µM) | 12.5 µg/mL (≈ 17.9 µM) | > 100 µg/mL | > 100 µg/mL | 12.5 µg/mL (≈ 17.9 µM) | > 100 µg/mL | 6.25 µg/mL (≈ 8.96 µM) | 12.5 µg/mL (≈ 17.9 µM) | 12.5 µg/mL (≈ 17.9 µM) | > 100 µg/mL | > 100 µg/mL | 8.98 µg/mL (≈ 12.9 µM) | 12.5 µg/mL (≈ 17.9 µM) | > 100 µg/mL | 12.5 µg/mL (≈ 17.9 µM) | > 100 µg/mL
8 | COc1cc(OC)c2c(=O)cc(-c3ccc(OCc4cn(-c5ccc(Cl)cc5)nn4)c(OCc4cn(-c5ccc(Cl)cc5)nn4)c3)oc2c1 | > 100 µg/mL | > 100 µg/mL | 25 µg/mL (≈ 35.8 µM) | 12.5 µg/mL (≈ 17.9 µM) | > 100 µg/mL | 12.5 µg/mL (≈ 17.9 µM) | > 100 µg/mL | > 100 µg/mL | > 100 µg/mL | 6.25 µg/mL (≈ 8.96 µM) | > 100 µg/mL | 11.3 µg/mL (≈ 16.2 µM) | > 100 µg/mL | 12.5 µg/mL (≈ 17.9 µM) | > 100 µg/mL | 12.5 µg/mL (≈ 17.9 µM)
9 | OC(Cn1cncn1)(Cn1cncn1)c1ccc(F)cc1F [FLUCONAZOLE] | 2 µg/mL (≈ 6.53 µM) | 0.5 µg/mL (≈ 1.63 µM) |  |  | 0.5 µg/mL (≈ 1.63 µM) |  | 2 µg/mL (≈ 6.53 µM) | 2 µg/mL (≈ 6.53 µM) | 0.5 µg/mL (≈ 1.63 µM) |  |  |  | 4 µg/mL (≈ 13.1 µM) |  | 0.5 µg/mL (≈ 1.63 µM) | 
